Measured values reported in ChEMBL document CHEMBL2346604, “Synthesis of nordihydroguaiaretic acid derivatives and their bioactivities on S. pombe and K562 cell lines” (Eur J Med Chem, 2013).
≈ marks a conversion by molar mass, not a printed value.

Key:
[1] = tested on: Schizosaccharomyces pombe; assay: Inhibition of growth metabolism of Schizosaccharomyces pombe ACCC 20047 assessed as growth rate constant at 40 mg/L at 32 degC by TAM air microcalorimetry; type: functional
Method in brief: (§1)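 Cells seeded at 1×10⁶ cells/mL with compound at a range of concentrations. Heat output recorded continuously in a TAM Air isothermal microcalorimeter. Growth rate constant k taken from power-time curves. I = (k0 − kc)/k0 × 100%, and IC50 is the concentration giving I = 50%. n = 3.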

[2] = tested on: K562; assay: Inhibitive ratio of growth metabolism of human K562 cells at 6 mg/L at 37 degC by TAM air microcalorimetry (reference value: 0%); type: functional
Method in brief: (§2)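 K562 cells in supplemented RPMI 1640 (10% FBS) seeded at 1×10⁶ cells/mL with compound at graded concentrations. Heat flow recorded in real time in an eight-channel isothermal microcalorimeter (TAM Air). Rate constant k derived from thermogenic growth curves. Inhibition ratio I = (k0 − kc)/k0 × 100% relative to untreated cells, and IC50 is the concentration at I = 50%. Mean ± S.D., n = 3.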

[3] = tested on: Schizosaccharomyces pombe; assay: Inhibition of growth metabolism of Schizosaccharomyces pombe ACCC 20047 assessed as growth rate constant at 20 mg/L at 32 degC by TAM air microcalorimetry; type: functional; method in brief: as §1
[4] = tested on: K562; assay: Inhibitive ratio of growth metabolism of human K562 cells at 4 mg/L at 37 degC by TAM air microcalorimetry (reference value: 0%); type: functional; method in brief: as §2
[5] = tested on: Schizosaccharomyces pombe; assay: Inhibition of growth metabolism of Schizosaccharomyces pombe ACCC 20047 assessed as growth rate constant at 80 mg/L at 32 degC by TAM air microcalorimetry; type: functional; method in brief: as §1
[6] = tested on: K562; assay: Inhibition of growth metabolism of human K562 cells assessed as growth rate constant at 8 mg/L at 37 degC by TAM air microcalorimetry; type: functional; method in brief: as §2
[7] = tested on: K562; assay: Inhibition of growth metabolism of human K562 cells assessed as growth rate constant at 4 mg/L at 37 degC by TAM air microcalorimetry; type: functional; method in brief: as §2
[8] = tested on: Schizosaccharomyces pombe; assay: Inhibitive ratio of growth metabolism of Schizosaccharomyces pombe ACCC 20047 at 40 mg/L at 32 degC by TAM air microcalorimetry (reference value: 0%); type: functional; method in brief: as §1
[9] = tested on: Schizosaccharomyces pombe; assay: Inhibitive ratio of growth metabolism of Schizosaccharomyces pombe ACCC 20047 at 400 mg/L at 32 degC by TAM air microcalorimetry (reference value: 0%); type: functional; method in brief: as §1
[10] = tested on: K562; assay: Inhibitive ratio of growth metabolism of human K562 cells at 7 mg/L at 37 degC by TAM air microcalorimetry (reference value: 0%); type: functional; method in brief: as §2
[11] = tested on: Schizosaccharomyces pombe; assay: Inhibitive ratio of growth metabolism of Schizosaccharomyces pombe ACCC 20047 at 80 mg/L at 32 degC by TAM air microcalorimetry (reference value: 0%); type: functional; method in brief: as §1
[12] = tested on: Schizosaccharomyces pombe; assay: Inhibitive ratio of growth metabolism of Schizosaccharomyces pombe ACCC 20047 at 160 mg/L at 32 degC by TAM air microcalorimetry (reference value: 0%); type: functional; method in brief: as §1
[13] = tested on: Schizosaccharomyces pombe; assay: Inhibition of growth metabolism of Schizosaccharomyces pombe ACCC 20047 assessed as growth rate constant at 240 mg/L at 32 degC by TAM air microcalorimetry; type: functional; method in brief: as §1
[14] = tested on: Schizosaccharomyces pombe; assay: Inhibitive ratio of growth metabolism of Schizosaccharomyces pombe ACCC 20047 at 320 mg/L at 32 degC by TAM air microcalorimetry (reference value: 0%); type: functional; method in brief: as §1
[15] = tested on: K562; assay: Inhibition of growth metabolism of human K562 cells assessed as growth rate constant at 11 mg/L at 37 degC by TAM air microcalorimetry; type: functional; method in brief: as §2
[16] = tested on: K562; assay: Inhibition of growth metabolism of human K562 cells assessed as growth rate constant at 7 mg/L at 37 degC by TAM air microcalorimetry; type: functional; method in brief: as §2
[17] = tested on: Schizosaccharomyces pombe; assay: Inhibitive ratio of growth metabolism of Schizosaccharomyces pombe ACCC 20047 at 20 mg/L at 32 degC by TAM air microcalorimetry (reference value: 0%); type: functional; method in brief: as §1
[18] = tested on: K562; assay: Inhibitive ratio of growth metabolism of human K562 cells at 11 mg/L at 37 degC by TAM air microcalorimetry (reference value: 0%); type: functional; method in brief: as §2
[19] = tested on: Schizosaccharomyces pombe; assay: Inhibition of growth metabolism of Schizosaccharomyces pombe ACCC 20047 assessed as growth rate constant at 160 mg/L at 32 degC by TAM air microcalorimetry; type: functional; method in brief: as §1
[20] = tested on: Schizosaccharomyces pombe; assay: Inhibition of growth metabolism of Schizosaccharomyces pombe ACCC 20047 assessed as growth rate constant at 400 mg/L at 32 degC by TAM air microcalorimetry; type: functional; method in brief: as §1
[21] = tested on: Schizosaccharomyces pombe; assay: Inhibition of growth metabolism of Schizosaccharomyces pombe ACCC 20047 assessed as growth rate constant at 320 mg/L at 32 degC by TAM air microcalorimetry; type: functional; method in brief: as §1
[22] = tested on: Schizosaccharomyces pombe; assay: Inhibition of growth metabolism of Schizosaccharomyces pombe ACCC 20047 at 32 degC by TAM air microcalorimetry; type: functional, organism-based; method in brief: as §1
[23] = tested on: K562; assay: Inhibition of growth metabolism of human K562 cells at 37 degC by TAM air microcalorimetry; type: functional, cell-based; method in brief: as §2
[24] = tested on: K562; assay: Inhibitive ratio of growth metabolism of human K562 cells at 9 mg/L at 37 degC by TAM air microcalorimetry (reference value: 0%); type: functional; method in brief: as §2
[25] = tested on: K562; assay: Inhibition of growth metabolism of human K562 cells assessed as growth rate constant at 9 mg/L at 37 degC by TAM air microcalorimetry; type: functional; method in brief: as §2
[26] = tested on: Schizosaccharomyces pombe; assay: Inhibitive ratio of growth metabolism of Schizosaccharomyces pombe ACCC 20047 at 240 mg/L at 32 degC by TAM air microcalorimetry (reference value: 0%); type: functional; method in brief: as §1
[27] = tested on: K562; assay: Inhibitive ratio of growth metabolism of human K562 cells at 8 mg/L at 37 degC by TAM air microcalorimetry (reference value: 0%); type: functional; method in brief: as §2
[28] = tested on: K562; assay: Inhibition of growth metabolism of human K562 cells assessed as growth rate constant at 6 mg/L at 37 degC by TAM air microcalorimetry; type: functional; method in brief: as §2
[29] = tested on: K562; assay: Inhibition of growth metabolism of human K562 cells assessed as growth rate constant at 12 mg/L at 37 degC by TAM air microcalorimetry; type: functional; method in brief: as §2
[30] = tested on: K562; assay: Inhibitive ratio of growth metabolism of human K562 cells at 12 mg/L at 37 degC by TAM air microcalorimetry (reference value: 0%); type: functional; method in brief: as §2
[31] = tested on: K562; assay: Inhibition of growth metabolism of human K562 cells assessed as growth rate constant at 2 mg/L at 37 degC by TAM air microcalorimetry; type: functional; method in brief: as §2
[32] = tested on: K562; assay: Inhibitive ratio of growth metabolism of human K562 cells at 2 mg/L at 37 degC by TAM air microcalorimetry (reference value: 0%); type: functional; method in brief: as §2
[33] = tested on: K562; assay: Inhibition of growth metabolism of human K562 cells assessed as growth rate constant at 14 mg/L at 37 degC by TAM air microcalorimetry; type: functional; method in brief: as §2
[34] = tested on: K562; assay: Inhibitive ratio of growth metabolism of human K562 cells at 14 mg/L at 37 degC by TAM air microcalorimetry (reference value: 0%); type: functional; method in brief: as §2

| SMILES | Activity [1] [min⁻¹] | inhibition at 6 µg/mL [2] [%] | Activity [3] [min⁻¹] | inhibition at 4 µg/mL [4] [%] | Activity [5] [min⁻¹] | Activity [6] [×10⁻⁴ /min] | Activity [7] [×10⁻⁴ /min] | inhibition at 40 µg/mL [8] [%] | inhibition at 400 µg/mL [9] [%] | inhibition at 80 µg/mL [11] [%] | inhibition at 160 µg/mL [12] [%] | Activity [13] [min⁻¹] | inhibition at 320 µg/mL [14] [%] | inhibition at 20 µg/mL [17] [%] | Activity [19] [min⁻¹] | Activity [20] [min⁻¹] | Activity [21] [min⁻¹] | IC50 [22] [µg/mL] | IC50 [23] [µg/mL] | inhibition at 240 µg/mL [26] [%] | other results |
| --- | --- | --- | --- | --- | --- | --- | --- | --- | --- | --- | --- | --- | --- | --- | --- | --- | --- | --- | --- | --- | --- |
| COc1ccc(C(=O)C(C)C(C)C(=O)c2ccc(OC)c(OC)c2)cc1OC (stereo unspecified) | 0.00462 | -0.78 | 0.00479 | -13.9 | 0.0046 | 2.2866 | 4.4893 | -4.05 | 83 | -3.6 | 5.18 | 0.00341 | 63.3 | -7.88 | 0.00421 | 0.00075 | 0.00163 | 290 (≈ 750 µM) | 8.57 (≈ 22.2 µM) | 23.2 | inhibition at 7 µg/mL [10]: 7.96%; Activity [15]: 1.681 ×10⁻⁴ /min; Activity [16]: 3.6261 ×10⁻⁴ /min; inhibition at 11 µg/mL [18]: 57.3%; inhibition at 9 µg/mL [24]: 55.8%; Activity [25]: 1.7435 ×10⁻⁴ /min; inhibition at 8 µg/mL [27]: 42%; Activity [28]: 3.9703 ×10⁻⁴ /min |
| COc1ccc(-c2oc(-c3ccc(OC)c(OC)c3)c(C)c2C)cc1OC | 0.00429 | 18.9 | 0.00427 | -13.2 | 0.00431 | 3.0855 | 4.3527 | -1.66 | 73.2 | -2.13 | -1.9 | 0.00346 | 35.3 | -1.18 | 0.0043 | 0.00113 | 0.00273 | 350 (≈ 950 µM) | 11.2 (≈ 30.5 µM) | 18 | Activity [29]: 1.65 ×10⁻⁴ /min; inhibition at 12 µg/mL [30]: 57.1%; Activity [31]: 3.9155 ×10⁻⁴ /min; inhibition at 2 µg/mL [32]: -1.79%; Activity [33]: 7.6784 ×10⁻⁵ /min; inhibition at 8 µg/mL [27]: 19.8%; Activity [28]: 3.1202 ×10⁻⁴ /min; inhibition at 14 µg/mL [34]: 80% |
